These results are taken from ChEMBL document CHEMBL1122207, “Antitumor agents. 2. Bisguanylhydrazones of anthracene-9,10-dicarboxaldehydes” (1982).

Where only a bound is given, the exact number is not on record here.

Holding throughout (assay type): functional
For assay [1], the species on record is Mus musculus. Description: Anticancer activity measured as the number of survivors of the total treated mice with P-388 leukemia at 30 days. The method in brief:
(§1)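 BDF1 or CDF1 mice given 10^6 ascitic P-388 leukemia cells ip, then treated ip on days 1, 5 and 9. Cures are survivors over total treated at 30 days.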

Assay [2] concerns Mus musculus. Description: Percent increase in median life span of BDF1 mice with P-388 leukemia at dose 6.25 mg/kg administered intraperitoneally. Particulars: BDF1, P388, ip, route intraperitoneal.
For assay [3], the species on record is Mus musculus. Description: Number of survivors of the total treated mice with B-16 melanoma, at 60 days. The method in brief:
(§2)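 BDF1 mice were implanted ip with a homogenate from 0.05 g of B-16 melanoma and dosed ip on days 1-9. Cures are survivors over total at 60 days.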

Assay [4] relates to Mus musculus. Description: Percent increase in median life span of BDF1 mice with B-16 melanoma at dose 3.00 mg/kg administered intraperitoneally. The settings on record: BDF1, B16, ip, route intraperitoneal. Summed up: (§3)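 BDF1 mice were implanted ip with a homogenate from 0.05 g of B-16 melanoma. Ip dosing ran on days 1-9, starting 24 h after implant, in dose-response studies following NCI protocols. The read-out was percent increase in life span (ILS). T/C ≥125% was taken as significant.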

For assay [5], the system named is Mus musculus. Description: Percent increase in median life span of BDF1 mice with P-388 leukemia at dose 18.8 mg/kg administered intraperitoneally. Particulars: BDF1, P388, ip, route intraperitoneal.
Assay [6] deals with Mus musculus. Description: Percent increase in median life span of BDF1 mice with B-16 melanoma at dose 6.25 mg/kg administered intraperitoneally; 1-9 days of ip treatment relative to tumor inoculation. Particulars: BDF1, B16, ip, route intraperitoneal. Summed up:
as §3

Assay [7] is filed under the species Mus musculus. Description: Cures is the number of survivors of the total treated mice (10) with advanced B-16 melanoma, at 30 days.
In assay [8] the test system is Mus musculus. Description: Percent increase in median life span of BDF1 mice with Colon 26 at dose 12.5 mg/kg administered intraperitoneally; 1, 5, 9 days of ip treatment relative to tumor inoculation. The settings on record: BDF1, Colon 26, ip, 216 h, route intraperitoneal.
For assay [9], the species on record is Mus musculus. Description: Cures is the number of survivors of the total treated mice (10) with B-16 melanoma, at 60 days. Summed up: as §2
For assay [10], the species on record is Mus musculus. Description: Cures is the number of survivors of the total treated mice (5) with L-1210 leukemia, at 30 days.
The species entered for assay [11] is Mus musculus. Description: Cures is the number of survivors of the total treated mice (10) with Colon 26, at 60 days.
Assay [12] relates to Mus musculus. Description: Percent increase in median life span of BDF1 mice with P-388 leukemia at dose 6.25 mg/kg administered intraperitoneally; range 125-145%; 1, 5, 9 days of ip treatment relative to tumor inoculation. Particulars: BDF1, P388, ip, 216 h, route intraperitoneal. The method in brief:
(§4)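 BDF1 or CDF1 mice given 10^6 ascitic leukemia cells ip, then dosed ip on days 1, 5 and 9. Read-out is percent increase in life span versus untreated controls. Cures were scored as survivors/total at 30 days; when cures reached 50% or more, the run was extended until a specific ILS could be calculated. T/C ≥125% counted as significant.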

The species named for assay [13] is Mus musculus. Description: Cures is the number of survivors of the total treated mice (12) with P-388 leukemia, at 30 days. Summed up:
as §1

Assay [14] concerns Mus musculus. Description: Percent increase in median life span of BDF1 mice with L-1210 leukemia at dose 6.2 mg/kg administered intraperitoneally; 1, 5, 9 days of ip treatment relative to tumor inoculation. The settings on record: BDF1, L1210, ip, 216 h, route intraperitoneal. The method in brief: as §4
Assay [15] deals with Mus musculus. Description: Percent increase in median life span of BDF1 mice with advanced B-16 melanoma at dose 6.2 mg/kg administered intraperitoneally; 5, 9, 13 days of ip treatment relative to tumor inoculation. Particulars: B16, ip, 312 h, route intraperitoneal.
The subject of assay [16] is Mus musculus. Description: Percent increase in median life span of BDF1 mice with advanced L-1210 leukemia at dose 50 mg/kg administered intraperitoneally; treatment day +2 iv. Particulars: L1210.
Assay [17] is filed under the species Mus musculus. Description: Cures is the number of survivors of the total treated mice (6) with P-388 leukemia, at 30 days. The method in brief:
as §1

For assay [18], the system named is Mus musculus. Description: Percent increase in median life span of BDF1 mice with advanced B-16 melanoma at dose 25 mg/kg administered intraperitoneally; 5, 9, 13 days of ip treatment relative to tumor inoculation. Particulars: B16, ip, 312 h, route intraperitoneal.
Assay [19] deals with Mus musculus. Description: Percent increase in median life span of BDF1 mice with madison lung 109 leukemia administered intraperitoneally.
The test system of assay [20] is Mus musculus. Description: Cures is the number of survivors of the total treated mice (6) with advanced L-1210 leukemia, at 30 days; treatment day +2 iv. The method in brief: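 Advanced L-1210 leukemia, treated iv once on day +2 relative to tumor inoculation.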
For assay [21], the species on record is Mus musculus. Description: Cures is the number of survivors of the total treated mice (20) with B-16 melanoma, at 60 days. The method in brief:
as §2

In assay [22] the test system is Mus musculus. Description: Percent tumor inhibition at non-lethal dose was determined in BDF1 mice with madison lung 109 leukemia; 1, 5, 9 days of sc treatment relative to tumor inoculation.
Assay [23] deals with Mus musculus. Description: Percent increase in median life span of BDF1 mice with B-16 melanoma at dose 12 mg/kg administered intraperitoneally; Range 144-145%, 1-9 days of ip treatment relative to tumor inoculation. Particulars: BDF1, B16, ip, route intraperitoneal. Summed up:
as §3

The species named for assay [24] is Mus musculus. Description: Cures is the number of survivors of the total treated mice (26) with Colon 26, at 60 days.
In assay [25] the test system is Mus musculus. Description: Percent increase in median life span of BDF1 mice with advanced P-388 leukemia at dose 25 mg/kg administered intraperitoneally; 4, 8, 12 days of ip treatment relative to tumor inoculation. The settings on record: P388, ip, 288 h, route intraperitoneal.
Assay [26] has as its system Mus musculus. Description: Percent increase in median life span of BDF1 mice with L-1210 leukemia at dose 25 mg/kg administered intraperitoneally; 1, 5, 9 days of ip treatment relative to tumor inoculation. The settings on record: BDF1, L1210, ip, 216 h, route intraperitoneal. Summed up:
as §4

The species named for assay [27] is Mus musculus. Description: Cures is the number of survivors of the total treated mice (24) with P-388 leukemia, at 30 days. Summed up:
as §1

In assay [28] the test system is Mus musculus. Description: Percent increase in median life span of BDF1 mice with P-388 leukemia at dose 25 mg/kg administered intraperitoneally; 1, 5, 9 days of ip treatment relative to tumor inoculation. Particulars: BDF1, P388, ip, 216 h, route intraperitoneal. The method in brief: as §4

Take `Br.Br.CN(C)CC/N=C(\S)N/N=C/c1c2ccccc2c(/C=N/N/C(S)=N/CCN(C)C)c2ccccc12`: the Cures in the assay listed under Mus musculus [1] and in the assay listed under Mus musculus [3] was 0 each time. Besides, in the assay with Mus musculus [2], the ILS (commonly how much longer treated animals lived than controls) at 6.25 mg/kg came to 106%. Further, the ILS at 3 mg/kg in the assay with Mus musculus [4] worked out at 47%.
In the case of `Cc1ccc(C)c2c(/C=N/NC3=NCCN3)c3ccccc3c(/C=N/NC3=NCCN3)c12.Cl.Cl`, the Cures in the assay filed under Mus musculus [1] and in the assay filed under Mus musculus [3] was 0 each time. The ILS at 18.8 mg/kg in the assay on Mus musculus [5] was 57%.
With `Cc1ccc2c(/C=N/NC3=NCCN3)c3ccccc3c(/C=N/NC3=NCCN3)c2c1.Cl.Cl`, the ILS at 6.25 mg/kg in the assay on Mus musculus [6] was 172%; in the assay on Mus musculus [12] it was 145%. Also, the Cures in the assay filed under Mus musculus [7] came to 3; in the assay listed under Mus musculus [9] it was 4; in the assay listed under Mus musculus [10], 0; in the assay listed under Mus musculus [11], 0; in the assay filed under Mus musculus [13] it was 1. Further, the ILS at 12.5 mg/kg in the assay with Mus musculus [8] is ≥ 63%. Besides, the ILS at 6.2 mg/kg was determined as 42% with Mus musculus [14] and 35% in the assay with Mus musculus [15].
As for `C/N=C(\N)N/N=C/c1c2ccccc2c(/C=N/N/C(N)=N/C)c2ccccc12`, the Cures in the assay filed under Mus musculus [7] was determined as 5; in the assay listed under Mus musculus [17], 1; in the assay listed under Mus musculus [10] it was 0; with Mus musculus [20], 0; in the assay listed under Mus musculus [21], 8; in the assay listed under Mus musculus [24] it was 2. The compound further displayed a Cures in the assay listed under Mus musculus [27] of 6. The same compound yielded an ILS at 12.5 mg/kg in the assay on Mus musculus [8] of 129%. Also, the ILS at 50 mg/kg in the assay with Mus musculus [16] turned out to be 50%. The ILS at 25 mg/kg in the assay on Mus musculus [18] stood at 62%; in the assay on Mus musculus [25], 108%; with Mus musculus [26] it was 62%; with Mus musculus [28] it was 157%. Besides, the ILS with Mus musculus [19] is 53%. In the assay with Mus musculus [22], the Inhibition (usually the share of the control response that was lost under treatment) amounted to 89%. This compound had an ILS at 12 mg/kg in the assay on Mus musculus [23] of 145%.
